Measured values reported in PMC12738293 (Oncogene, 2025).
pKd: −log10 of the molar value. No end group written: not given here.

What was measured:
Gemin4 [1] = experiment: Co-IP, XLH-36/Gemin4; type: binding; details: endogenous interaction, Fig. 5E
Gemin4 [2] = experiment: yeast two-hybrid assay; type: binding; details: DDO medium SD/Trp-/Leu-, TDO medium SD/Trp-/Leu-/HIS-
Gemin4 [3] = experiment: Immunofluorescence co-staining XLH-36/Gemin4; type: cell-based; details: MDA-MB-231 cells, confocal immunofluorescence
Method in brief: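 Cells fixed 15 min at RT in β-galactosidase staining fixative, permeabilised with Triton X-100 for 15 min, blocked in 5% BSA for 30 min at RT. Primary antibody overnight at 4 °C, then secondary antibodies 2 h at RT in the dark. DAPI counterstain 10 min in the dark; imaged by fluorescence microscopy. PBS washes between steps.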

Human Gemin4 protein = biological target: T1, Human Gemin4 protein (Homo sapiens, UniProt P57678); experiment: MicroScale thermophoresis; type: binding
T1 sequence (P57678 1-1058): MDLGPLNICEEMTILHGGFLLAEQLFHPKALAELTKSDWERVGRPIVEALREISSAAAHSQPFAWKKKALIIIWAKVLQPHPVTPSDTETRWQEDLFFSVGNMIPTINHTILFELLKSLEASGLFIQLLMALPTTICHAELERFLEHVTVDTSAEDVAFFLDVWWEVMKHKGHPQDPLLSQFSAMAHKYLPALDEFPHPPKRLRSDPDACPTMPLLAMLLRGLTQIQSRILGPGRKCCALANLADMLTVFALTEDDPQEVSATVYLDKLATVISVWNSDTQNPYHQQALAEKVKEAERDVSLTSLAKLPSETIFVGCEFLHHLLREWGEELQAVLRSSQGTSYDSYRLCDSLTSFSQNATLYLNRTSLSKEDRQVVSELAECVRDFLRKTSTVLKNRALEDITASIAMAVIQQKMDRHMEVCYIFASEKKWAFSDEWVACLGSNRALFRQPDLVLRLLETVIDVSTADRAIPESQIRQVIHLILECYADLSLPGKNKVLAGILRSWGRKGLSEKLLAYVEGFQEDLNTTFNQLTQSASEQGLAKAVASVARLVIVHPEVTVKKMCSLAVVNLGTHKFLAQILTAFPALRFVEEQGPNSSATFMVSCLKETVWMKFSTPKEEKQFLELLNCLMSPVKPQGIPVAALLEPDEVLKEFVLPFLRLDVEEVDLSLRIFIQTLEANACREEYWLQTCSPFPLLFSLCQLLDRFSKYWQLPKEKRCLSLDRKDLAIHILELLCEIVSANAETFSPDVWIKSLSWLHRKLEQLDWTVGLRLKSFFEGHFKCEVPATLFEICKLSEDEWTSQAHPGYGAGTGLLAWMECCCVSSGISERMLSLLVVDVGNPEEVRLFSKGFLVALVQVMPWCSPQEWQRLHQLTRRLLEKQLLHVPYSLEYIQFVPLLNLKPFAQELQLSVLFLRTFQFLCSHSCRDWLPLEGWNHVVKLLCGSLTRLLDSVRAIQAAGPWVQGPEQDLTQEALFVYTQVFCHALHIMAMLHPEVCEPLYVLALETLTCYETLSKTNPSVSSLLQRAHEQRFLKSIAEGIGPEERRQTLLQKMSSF
Method in brief: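 Human Gemin4 expressed in HEK293 cells and labelled with Cy5 through cysteine sulfhydryl groups. Binding of the test peptide to the labelled protein was measured by microscale thermophoresis, and affinity was derived with the instrument's affinity analysis tool.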

MRQGPSTEVPGRAPRPRGPAASRADPSLRPEGGQDP [XLH-36]
interaction with Gemin4 (Gemin4 [1]): only Gemin4 was confirmed to interact with XLH-36 | direct interaction with Gemin4 (Gemin4 [2]): supported the direct interaction between XLH-36 and Gemin4 | IF interaction with Gemin4 (Gemin4 [3]): XLH-36 indeed interacted with Gemin4 | pKd (Human Gemin4 protein): 5.32
